Structures are written as SMILES. Where only a bound is given, the exact number is not on record here.

One data set relates to Leishmania chagasi. The experiment in a line: Antiprotozoal activity against Leishmania chagasi PP75 in vero cells. The data set is classed as functional, organism-based.
In data set [1] the test system is Leishmania amazonensis. The experiment in a line: Antiprotozoal activity against Leishmania amazonensis 575 in vero cells. Format: functional, organism-based. To be noted: promastigotes, in the assay text read “promastigotes” for “in vero cells”. Summed up: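 Axenic growth assay: L. amazonensis 575 promastigotes were grown in Schneider's medium with 5% heat-inactivated FBS, and T. cruzi Y epimastigotes in LIT medium with 10% FBS. Parasites at 1 × 10^6 cells/ml were exposed to 0.2–100 µM for 72 h at 28 °C. Survivors were counted in a Neubauer chamber. Three experiments were run in triplicate, and IC50 was derived by linear regression.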

In data set [2] the test system is Leishmania amazonensis. Put plainly: Reduction of Leishmania amazonensis 575 amastigotes infection in mouse peritoneal macrophage at 10 uM after 48 hrs. Format: functional. Also on record: scale not given: the % may be the effect or the level left. Summed up:
(§1)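 Peritoneal macrophages from female albino Swiss mice were grown on glass slides in DMEM with 20% heat-inactivated FBS at 37 °C, 5% CO2. Cells were infected with L. amazonensis promastigotes at 1:10 cell:parasite for 4 h, then treated for 48 h. Slides were methanol-fixed and Giemsa-stained, and 500 random cells were scored for infection rate. Values are the mean of two experiments.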

The nature of data set [3]: Cytotoxicity against Vero cells by MTT assay. The data set is classed as cell-based. To be noted: African green monkey. Summed up:
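Vero cells were exposed to compounds for 72 h at 37 °C, then incubated with MTT for 4 h. Formazan was dissolved in DMSO and read at 540 nm. CC50 was derived by linear regression, with ANOVA and Dunnett's test.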
For orientation: Formazan colour is commonly taken as a measure of viable cells.

Data set [4] relates to Trypanosoma cruzi. Put plainly: Antiprotozoal activity against Trypanosoma cruzi Y in vero cells. The data set is classed as functional, organism-based.
In data set [5] the test system is Leishmania amazonensis. Put plainly: Reduction of Leishmania amazonensis 575 infection in mouse peritoneal macrophage at 25 uM after 48 hrs. The data set is classed as functional. Summed up: as §1
For data set [6], the system named is Leishmania amazonensis. Put plainly: Reduction of Leishmania amazonensis 575 infection in mouse peritoneal macrophage at 5 uM after 48 hrs. Format: functional. Further details: scale not given: the % may be the effect or the level left. Summed up: as §1
Data set [7] concerns Leishmania amazonensis. The experiment in a line: Reduction of Leishmania amazonensis 575 infection in mouse peritoneal macrophage at 1 uM after 48 hrs. Format: functional. Also on record: scale not given: the % may be the effect or the level left. Summed up: as §1
Data set [8] relates to Trypanosoma cruzi. Put plainly: Reduction of Trypanosoma cruzi Y amastigotes infection in Vero cells at 1 uM after 48 hrs. Format: functional. Further details: scale not given: the % may be the effect or the level left. Summed up: (§2)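 Vero cells on glass slides in DMEM with 5% FBS at 37 °C, 5% CO2 were infected with culture-derived trypomastigotes at 1:10 cell:parasite for 6 h. Non-adherent parasites were washed off, and cells were treated for 48 h. Slides were methanol-fixed and Giemsa-stained, and 500 random cells were examined at 1000× for infection rate. Values are the mean of two experiments.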

For data set [9], the system named is Trypanosoma cruzi. The experiment in a line: Reduction of Trypanosoma cruzi Y amastigotes infection in Vero cells at 25 uM after 48 hrs. Also on record: scale not given: the % may be the effect or the level left. Format: functional. Summed up: as §2
In data set [10] the test system is Trypanosoma cruzi. Put plainly: Reduction of Trypanosoma cruzi Y amastigotes infection in Vero cells at 5 uM after 48 hrs. The data set is classed as functional. Also on record: scale not given: the % may be the effect or the level left. Summed up: as §2

In the case of `C[C@@H]1[C@H](O)[C@@H](C)/C=C/C=C/C=C/C=C/C=C/C=C/C=C/[C@H](O[C@@H]2O[C@H](C)[C@@H](O)[C@H](N)[C@@H]2O)C[C@@H]2O[C@](O)(C[C@@H](O)C[C@@H](O)[C@H](O)CC[C@@H](O)C[C@@H](O)CC(=O)O[C@H]1C)C[C@H](O)[C@H]2C(=O)O` [AMPHOTERICIN B], the IC50 (usually the concentration that gives 50% inhibition) in the data set with Leishmania chagasi came out at 0.25 µM; with Leishmania amazonensis [1], 0.31 µM. Further, the Activity with Leishmania amazonensis [2] was found to be 97%. The midpoint of cytotoxicity in data set [3], the CC50, lay at 98.4 µM.

Take `O=S(=O)(Nc1cccc2cccnc12)c1ccc(Br)cc1`: the IC50 in the data set on Leishmania chagasi was 2.99 µM; with Leishmania amazonensis [1] it was 4.94 µM; in the data set on Trypanosoma cruzi [4], more than 100 µM. Besides, the CC50 (in general, the concentration at which the toxic effect on the cells reaches its halfway point) in data set [3] was determined as 88.7 µM.

As to `CCCc1ccc(S(=O)(=O)Nc2cc(OC)cc3ccc(C)nc23)cc1`, the IC50 in the data set with Leishmania chagasi, with Leishmania amazonensis [1] and in the data set on Trypanosoma cruzi [4] was more than 100 µM in each case.

On to `CN(C)c1cccc2c(S(=O)(=O)Nc3cccc4cccnc34)cccc12`, for which the half-maximal inhibitory concentration (IC50) in the data set on Leishmania chagasi was 3.53 µM; in the data set with Leishmania amazonensis [1] it was 7.18 µM; in the data set with Trypanosoma cruzi [4] it was more than 100 µM. Besides, the Activity result in the data set with Leishmania amazonensis [5] was “Toxic”; in the data set on Leishmania amazonensis [6], 48.2%; in the data set on Leishmania amazonensis [7] it was 25.7%. The molecule also came in with a CC50 in [3] of 84.2 µM.

With `O=S(=O)(Nc1cccc2cccnc12)c1cnc(Cl)c(Br)c1`, the half-inhibitory concentration (IC50) with Leishmania chagasi was 0.56 µM; in the data set with Leishmania amazonensis [1] it was 2.25 µM; with Trypanosoma cruzi [4] it was 31.8 µM. For the same molecule, the Activity amounted to 78.6% with Trypanosoma cruzi [8]; 84.8% with Leishmania amazonensis [5]; 67.1% in the data set on Leishmania amazonensis [6]; 96.4% in the data set on Trypanosoma cruzi [9]; 52% in the data set with Leishmania amazonensis [7]; 85.2% in the data set with Trypanosoma cruzi [10]. For the same molecule, the midpoint of cytotoxicity in [3], the CC50, lay at 67.4 µM.

In the case of `O=C(Cn1ccnc1[N+](=O)[O-])NCc1ccccc1` [BENZNIDAZOLE], the Activity in the data set on Trypanosoma cruzi [9] turned out to be 92%. This molecule also gave a half-maximal inhibitory concentration (IC50) with Trypanosoma cruzi [4] of 14.6 µM. Also, in data set [3], the CC50 was more than 1000 µM.

Turning to `O=S(=O)(Nc1cccc2cccnc12)c1cc(F)cc(F)c1`, the IC50 in the data set on Leishmania chagasi was 0.45 µM; with Leishmania amazonensis [1], 2.12 µM; in the data set with Trypanosoma cruzi [4] it was more than 100 µM. In data set [3], the CC50 stood at 66.3 µM.

Take `O=S(=O)(Nc1cccc2cccnc12)c1ccc(-c2ccccc2)cc1`: the IC50 with Leishmania chagasi is 2.18 µM; in the data set with Leishmania amazonensis [1], 6.27 µM; in the data set with Trypanosoma cruzi [4], more than 100 µM. The Activity is 82.1% in the data set on Leishmania amazonensis [5], 72.3% in the data set on Leishmania amazonensis [6] and 60% with Leishmania amazonensis [7]. In addition, the CC50 in data set [3] came out at 245 µM.

For the molecule `O=S(=O)(Nc1cccc2cccnc12)c1cc(Br)c(Br)s1`, the IC50 was 0.53 µM in the data set with Leishmania chagasi, 2.85 µM in the data set with Leishmania amazonensis [1] and more than 100 µM in the data set on Trypanosoma cruzi [4]. The CC50 in data set [3] is 68.7 µM.

In the case of `CCCc1ccc(S(=O)(=O)Nc2c(Br)cc(Br)c3cccnc23)cc1`, the IC50 with Leishmania chagasi, in the data set on Leishmania amazonensis [1] and in the data set with Trypanosoma cruzi [4] was more than 100 µM throughout.

In the case of `CCCc1ccc(S(=O)(=O)Nc2cccc3cccnc23)cc1`, the IC50 is 14 µM with Leishmania chagasi, 14.5 µM in the data set on Leishmania amazonensis [1] and more than 100 µM in the data set on Trypanosoma cruzi [4]. Besides, the results for the Activity with Leishmania amazonensis [5], with Leishmania amazonensis [6] and with Leishmania amazonensis [7] were 63.7%, 52.2% and 18.7%, respectively. The molecule further had a CC50 in [3] of 64.4 µM.

As to `O=[N+]([O-])c1ccc(S(=O)(=O)Nc2cccc3cccnc23)cc1`, the IC50 in the data set on Leishmania chagasi, in the data set on Leishmania amazonensis [1] and in the data set with Trypanosoma cruzi [4] was more than 100 µM throughout.

Turning to `CC(C)c1cc(C(C)C)c(S(=O)(=O)Nc2cccc3cccnc23)c(C(C)C)c1`, the IC50 in the data set on Leishmania chagasi, in the data set with Leishmania amazonensis [1] and in the data set on Trypanosoma cruzi [4] was more than 100 µM each time.

With `O=S(=O)(Nc1cccc2cccnc12)c1ccc(F)cc1`, the IC50 with Leishmania chagasi, in the data set with Leishmania amazonensis [1] and in the data set on Trypanosoma cruzi [4] was more than 100 µM each time.
